From PubChem BioAssay
The source made the active and inactive calls.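 Rule for the calls, unless noted: active = fluorescence slope after compound addition differing from the mean of all screened samples at 99.7% confidence, in either direction; inactive = the rest.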

Legend:
[1] = inhibitors of TNFa-induced NFkB p65 translocation, primary screen, imaging, HUVEC, MLSMR starter and 10KST1 sets (AID 438;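 active = inhibition above 20% together with a positive visual image hit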;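 note: compound added about 3h40 before a 20 min TNFalpha stimulation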;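 for inhibition: signal is the nuclear over cytoplasmic p65 intensity ratio per well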); settings: HUVEC TNFa-induced p65 nuclear translocation; cell count: measured here: nuclei count (cytotoxicity indicator), at 2.08 µM; inhibition: at 2 µM, stronger effect = higher value, 0% TNFa-plus-vehicle, 100% no-TNFa wells
[2] = reduction of polyQ htt aggregates in cells – imaging, exon1htt(103Q)mCFP cells, high-content imaging, primary screen (AID 483;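 active = visual image review flags a hit and inhibition of aggregation exceeds 20%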;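 note: compound exposure lasted 3 days before fixation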;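 for nuclei count: percent of the per-plate median nuclei count of sample wells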); settings: exon1htt(103Q)mCFP cell line, aggregate imaging, at 2 µM; inhibition of aggregation: stronger effect = higher value; nuclei count: measured here: cell count, toxicity
[3] = endothelial E-selectin expression blockers – imaging, HUVEC, immunofluorescence, MLSMR starter and 10KST1 sets, primary screen (AID 487;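 active = visually confirmed hit in the image check and inhibition above 20%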;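 for inhibition: signal is fraction of cell area covered by stained E-selectin grains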;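 for nuclei count: 100% = median nuclei count of all wells on the same plate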); settings: HUVEC TNFalpha-induced E-selectin immunofluorescence imaging, at 2 µM; inhibition: stronger effect = higher value; nuclei count: measured here: cell number, toxicity
[4] = biological target: Voltage-gated potassium channel subunit beta-2 (Rattus norvegicus) (UniProt P62483); assay: inhibitors of rat Kvbeta2 reductase activity – biochemical, NADPH fluorescence, primary screen (AID 622;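 active = fluorescence slope higher than the sample average by over 3 SD, cut at about -0.22 in these data, passing the limit was not always enough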;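 note: slope of raw intensity against log time taken from 70 to 1610 s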); settings: recombinant KvBeta, 4-cyanobenzaldehyde reduction, at 10 µM, stronger effect = higher value
Sequence of Voltage-gated potassium channel subunit beta-2 (Rattus norvegicus) (P62483 whole entry, looked up): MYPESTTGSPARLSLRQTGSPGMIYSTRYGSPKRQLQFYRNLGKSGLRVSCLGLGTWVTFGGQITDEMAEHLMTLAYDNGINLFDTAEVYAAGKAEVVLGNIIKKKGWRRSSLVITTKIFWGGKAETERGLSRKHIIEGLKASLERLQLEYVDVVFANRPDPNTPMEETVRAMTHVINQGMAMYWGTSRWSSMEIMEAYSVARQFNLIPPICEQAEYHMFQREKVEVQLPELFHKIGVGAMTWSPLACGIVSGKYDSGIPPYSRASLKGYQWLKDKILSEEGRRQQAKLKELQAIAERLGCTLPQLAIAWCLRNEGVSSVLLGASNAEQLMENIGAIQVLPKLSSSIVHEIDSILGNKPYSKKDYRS

[5] = biological target: Voltage-gated potassium channel subunit beta-2 (Rattus norvegicus) (UniProt P62483); assay: enhancers of rat Kvbeta2 NADPH turnover – biochemical, NADPH fluorescence, primary screen (AID 623;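 active = NADPH fluorescence slope more negative than the mean of all samples by about 3 SD, 99.7% confidence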;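 note: fluorescence intensity change per second fitted from 20 to 320 s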); settings: Recombinant KvBeta, NADPH fluorescence decrease slope, 10 min; at 10 µM; stronger effect = lower value
[6] = biological target: Alpha-2C adrenergic receptor (Homo sapiens) (UniProt P18825); assay: compounds altering alpha2C-coupled GIRK flux – cell-based, HEK293 alpha2C/GIRK1/2, thallium flux, primary screen (AID 624); settings: thallium flux BTC fluorescence, at 10 µM, actives lie on both sides;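 note: slope of fluorescence ratio to pre-addition baseline per second over 15 to 24 s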
Sequence of Alpha-2C adrenergic receptor (Homo sapiens) (P18825 whole entry, looked up): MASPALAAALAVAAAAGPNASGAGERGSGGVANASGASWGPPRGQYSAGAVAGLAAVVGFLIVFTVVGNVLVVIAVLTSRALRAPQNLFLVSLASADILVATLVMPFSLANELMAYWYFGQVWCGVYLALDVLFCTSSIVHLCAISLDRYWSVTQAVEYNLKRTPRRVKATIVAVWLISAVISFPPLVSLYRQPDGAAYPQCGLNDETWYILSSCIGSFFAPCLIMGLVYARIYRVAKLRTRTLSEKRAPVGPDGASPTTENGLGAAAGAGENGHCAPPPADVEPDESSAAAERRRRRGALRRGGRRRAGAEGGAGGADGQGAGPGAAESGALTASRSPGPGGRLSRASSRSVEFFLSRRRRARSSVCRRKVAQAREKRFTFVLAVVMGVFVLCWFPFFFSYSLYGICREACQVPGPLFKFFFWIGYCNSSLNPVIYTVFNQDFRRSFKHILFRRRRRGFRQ

[7] = blockers of RIG-like receptor reporter activation – cell-based, Sendai virus stimulus, luciferase, 10K MLSCN set, TLR/RLR signaling modifier project, primary screen (AID 602276;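 active = inhibition at or above 50% at 10 µM; inactive = inhibition below 50%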;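 note: firefly luciferase from ISG56 promoter only with Renilla not read in this screen; 0% = Sendai virus plus DMSO and 100% = medium plus DMSO without virus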); settings: HEK293 RL24 IRF3 luciferase reporter, at 10 µM, stronger effect = higher value
[8] = TLR3 IRF3 reporter activation blockers – cell-based, poly I:C stimulus, luciferase, 10K MLSCN set, primary screen (AID 602277;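 active = inhibition of the reporter signal at or above 50%; inactive = inhibition below 50%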); settings: HEK293-TLR3 RL24 IRF3 luciferase reporter, at 10 µM, stronger effect = higher value
[9] = inhibitors of larval lipid processing in zebrafish, primary screen, whole organism, PED6 fluorescence, gall bladder and intestine (AID 686;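 active = a full or partial loss of lipid-probe fluorescence in the fish gall bladder, intestine or both, judged by eye; inactive = no fluorescence loss, or compound toxic to the fish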;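 note: larvae 5 to 7 days old with five fish per well; signal comes from phospholipase A2 cleavage of quenched PED6 carried via bile; overnight exposure to compound and PED6 before scoring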); settings: Zebrafish larvae PED6 lipid processing, fluorescence scoring; screened at 20 µM (by protocol)
Procedure, shortened: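 Doses: 20 µM single dose. Test system: live zebrafish larvae aged 5-7 days, whole organism. Quantity: five larvae per well. Measured by: By-eye fluorescence microscopy. Reagent: ingested quenched lipid PED6 at 100 nM. Read-out: visual per-well fluorescence inhibition score. Times: overnight exposure of larvae to compound plus PED6.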

Structure (SMILES)	cell count [1]	inhibition [1]	inhibition of aggregation [2]	nuclei count [2]	inhibition [3]	nuclei count [3]	fluorescence slope [4]	NADPH fluorescence slope [5]	slope [6]	inhibition [7]	inhibition [8]	outcome [9]
Cc1cc(Nc2ccccc2F)n2ncnc2n1	542	14.8% (inactive)	-3.9% (inactive)	137%	-59.1% (inactive)	111%	-0.566 (inactive)	-2.7e-05 (inactive)	0.00578 (inactive)	-1.22% (inactive)	12.8% (inactive)	
Cc1cc(C(=O)Cn2cncn2)c(C)n1CCc1ccc(F)cc1	453	-2.5% (inactive)	0.8% (inactive)	91.7%	-92.9% (inactive)	98.5%	-0.48 (inactive)	-4e-05 (inactive)	0.00641 (inactive)	0.317% (inactive)	16.3% (inactive)	
O=C1C2C3C=CC(C3)C2C(=O)N1Cc1ccccc1 (stereo not drawn)	480	-9.2% (inactive)	-2.3% (inactive)	102%	40.2% (inactive)	74.3%	-0.618 (inactive)	-6.1e-05 (inactive)	0.00345 (inactive)	-1.99% (inactive)	-2.25% (inactive)	
O=C(NCC1CCCO1)c1cccc(N2C(=O)C3C4C=CC(C4)C3C2=O)c1 (stereo not drawn)	628	8.8% (inactive)	0% (inactive)	101%	-16.1% (inactive)	118%	-0.42 (inactive)	-4e-05 (inactive)	0.00583 (inactive)	8.37% (inactive)	10.8% (inactive)	
Cc1sc2nc(SCC(=O)N3CCN(CCO)CC3)n(-c3ccccc3)c(=O)c2c1C	397	7% (inactive)	-7.3% (inactive)	111%	-55% (inactive)	121%	-0.456 (inactive)	-4.5e-05 (inactive)	0.00574 (inactive)	16.8% (inactive)	31% (inactive)	
CCC(=O)N1C(=O)CCN(C(C)=O)c2ccccc21	454	11.3% (inactive)	-2.5% (inactive)	109%	-39.7% (inactive)	130%	-0.381 (inactive)	2.5e-05 (inactive)	0.0091 (inactive)	13.1% (inactive)	20.6% (inactive)	
O=C(CCSc1ccccc1)Nc1ccc(S(=O)(=O)N2CCOCC2)cc1	381	5.2% (inactive)	8.5% (inactive)	105%	-102% (inactive)	109%	-0.53 (inactive)	-5.2e-06 (inactive)	0.00555 (inactive)	18.1% (inactive)	11.6% (inactive)	
CCCNC(=O)C1CC(=O)N(c2ccc(OCC(=O)Nc3cc(C)cc(C)c3)cc2)C1 (stereo not drawn)	591	-6.2% (inactive)	-2.7% (inactive)	104%	-6.3% (inactive)	114%	-0.562 (inactive)	-4e-05 (inactive)	0.00634 (inactive)	-3.19% (inactive)	27.9% (inactive)	
COc1ccc(N2C(=O)c3cccc4cccc(c34)C2=O)nn1	345	1.5% (inactive)	4.9% (inactive)	105%	-81.4% (inactive)	114%	-0.421 (inactive)	-2.8e-05 (inactive)	0.00401 (inactive)	9.08% (inactive)	20.4% (inactive)	inactive
O=C(c1ccccc1)c1ccc(N2CCNCC2)cc1	395	4.3% (inactive)	-14.4% (inactive)	92.6%	2.4% (inactive)	102%	-0.518 (inactive)	5.3e-06 (inactive)	0.00569 (inactive)	-41.5% (inactive)	-73.5% (inactive)	inactive
CC1Cc2ccccc2N1CC(=O)NC(=O)NCc1ccco1 (stereo not drawn)	441	-2.6% (inactive)	9.8% (inactive)	91.7%	2.3% (inactive)	109%	-0.436 (inactive)	-9.5e-06 (inactive)	0.00524 (inactive)	16.6% (inactive)	19% (inactive)	inactive
Cc1ccc2[nH]c3c(c2c1)CN(C(=O)CN1CCN(c2cccc(C)c2C)CC1)CC3	392	6.2% (inactive)	22.7% (inactive)	75.3%	-86.9% (inactive)	111%	-0.306 (inactive)	-2.6e-05 (inactive)	0.00467 (inactive)	22.6% (inactive)	24.6% (inactive)	inactive
COc1ccc(C/C(O)=C(\C#N)c2nc3ccccc3s2)cc1	783	-1.1% (inactive)	2.2% (inactive)	98.5%	-15.3% (inactive)	111%	-0.378 (inactive)	-3.1e-05 (inactive)	0.0036 (inactive)	0.322% (inactive)	6.03% (inactive)	inactive; toxic
COc1ccc(NC(=O)CSc2ccccn2)cc1OC	554	-42.2% (inactive)	5.1% (inactive)	107%	10.4% (inactive)	88.2%	-0.384 (inactive)	-1.5e-05 (inactive)	0.00501 (inactive)	-19.5% (inactive)	-27.7% (inactive)	inactive
O=C(c1ccco1)c1nnn(Cc2ccccc2)c1-c1ccccc1	346	-4.3% (inactive)	4% (inactive)	122%	-90% (inactive)	116%	-0.347 (inactive)	7.1e-06 (inactive)	0.00349 (inactive)	-4.9% (inactive)	0.479% (inactive)	inactive
COc1ccccc1N1CCN(c2cc(N3CCCC3)nc(C)n2)CC1	310	7.3% (inactive)	0% (inactive)	102%	-60.1% (inactive)	136%	-0.471 (inactive)	-7.2e-05 (inactive)	0.0045 (inactive)	3.33% (inactive)	1.07% (inactive)	inactive
CC1Oc2ccccc2N(CC(=O)NCc2cccs2)C1=O (stereo not drawn)	787	1.6% (inactive)	2.2% (inactive)	91.4%	-146% (inactive)	120%	-0.448 (inactive)	-6e-05 (inactive)	0.00433 (inactive)	-0.51% (inactive)	-12.6% (inactive)	active; weak signal in gallbladder only
Cc1ccc(CN2CCN(C(=O)C3CCC3)CC2)cc1	361	3.3% (inactive)	23.3% (inactive)	94.3%	-20.6% (inactive)	104%	-0.447 (inactive)	-2.3e-05 (inactive)	0.00503 (inactive)	15.1% (inactive)	6.88% (inactive)	inactive; toxic
O=C(Nc1ccccc1C(=O)O)c1cccc(NC(=O)c2ccc(Br)o2)c1	489	-9.3% (inactive)	-2.4% (inactive)	99.2%	-26.5% (inactive)	161%	-0.441 (inactive)	-4e-05 (inactive)	0.00477 (inactive)	6.35% (inactive)	8.3% (inactive)	inactive
CN(C)C(=O)CN(C)S(=O)(=O)c1ccc(Cl)cc1	447	8.7% (inactive)	10.6% (inactive)	93.2%	-2.4% (inactive)	113%	-0.416 (inactive)	-1.2e-05 (inactive)	0.00557 (inactive)	7.26% (inactive)	6.1% (inactive)	inactive
O=C(CNCCC1=CCCCC1)Nc1ccccc1N1CCCCC1	531	-56.1% (inactive)	-10.4% (inactive)	107%	-65.7% (inactive)	109%	-0.581 (inactive)	-2.4e-05 (inactive)	0.00492 (inactive)	7.21% (inactive)	18.4% (inactive)	
COc1ccc(C2(C(=O)Nc3c(C)n(C)n(-c4ccccc4)c3=O)CCCC2)cc1OC	712	1.6% (inactive)	-9.8% (inactive)	76.1%	-52.3% (inactive)	104%	-0.427 (inactive)	2.3e-05 (inactive)	0.00772 (inactive)	13.1% (inactive)	14.9% (inactive)	
COc1ccccc1-n1nnnc1SCc1cc2c(cc1Br)OCO2	319	-4.5% (inactive)	-1.1% (inactive)	90.3%	-168% (inactive)	130%	-0.437 (inactive)	-4.6e-05 (inactive)	0.00645 (inactive)	19.6% (inactive)	22.9% (inactive)	inactive
Fc1ccc(-c2nnc(CN3CCN(c4ncc(C(F)(F)F)cc4Cl)CC3)o2)cc1	405	-14.7% (inactive)	8.2% (inactive)	111%	-9.8% (inactive)	124%	-0.435 (inactive)	-8.4e-06 (inactive)	0.00518 (inactive)	8.36% (inactive)	-7.66% (inactive)	
CC(=O)Nc1c(O)n(C)c2ccccc12	638	-24.1% (inactive)	4.1% (inactive)	104%	25.2% (inactive)	100%	-0.445 (inactive)	3.6e-05 (inactive)	0.00514 (inactive)	-8.37% (inactive)	2.01% (inactive)	inactive
CC(C)NC(=O)c1ccccc1NC(=O)CCS(=O)(=O)Cc1ccccc1	560	6.6% (inactive)	-10% (inactive)	108%	-26% (inactive)	107%	-0.516 (inactive)	2.6e-05 (inactive)	0.00472 (inactive)	-21.6% (inactive)	-8.53% (inactive)	inactive
COc1ccccc1NC(=O)N(Cc1ccco1)Cc1cc2cccc(C)c2[nH]c1=O	333	-9.3% (inactive)	18.6% (inactive)	105%	30.7% (inactive)	89.2%	-0.347 (inactive)	-5.6e-05 (inactive)	0.00419 (inactive)	8.12% (inactive)	-0.891% (inactive)	inactive
